Test results reported in ChEMBL document CHEMBL1154436, “Synthesis, pharmacological activity and hydrolytic behavior of ethylenediamine and benzathine conjugates of ibuprofen” (Eur J Med Chem, 2008).

Columns and labels:
[1] = Chemical stability assessed as hydrolysis in phosphate buffer at pH 7.4; assay type: physicochemical
How it was run: (§1)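 Hydrolysis in HCl (pH 1.2) or phosphate (pH 7.4) buffer, 0.05 M total buffer, ionic strength held at 0.5 M with KCl, 37 °C. Released parent drug measured by UV in a chloroform extract. At pH 7.4, sampled at 0.5–10 h. pH 1.2 assay run 2 h. First-order k = 2.303/t·log(a/(a−x)), t in minutes; half-life derived. Mean of three sets.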

Rattus norvegicus [2] = assay: Antiinflammatory activity in Wistar rat assessed as inhibition of carrageenan-induced paw edema at 21.15 mg/kg, po administered 30 mins before carrageenan challenge measured 3 hrs after post drug dose; assay type: functional
How it was run: (§2)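 Wistar rats (150–200 g), four groups of six. Drug given orally, 0.75–1.0 ml of a suspension in 0.5% w/v sodium CMC (stocks 4, 4.23, 5.99 mg/ml), dose molecularly equivalent to ibuprofen 20 mg/kg. Control group received no drug. Carrageenan 1%, 0.1 ml, injected subplantar into the left hind paw 30 min after dosing. Paw volume measured before and after treatment. Inhibition % = [(Vt−V0)control − (Vt−V0)treated]/(Vt−V0)control × 100. One-way ANOVA versus control.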

Mus musculus [3] = assay: Analgesic activity in Swiss albino mouse assessed as protection against acetic acid-induced writhing at 21.15 mg/kg, po administered 3 hrs mins before acetic acid challenge relative to control; assay type: functional
How it was run: (§3)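 Mice, four groups of six: vehicle control 5 ml/kg, or test drug as a homogeneous suspension in 0.5% w/v aqueous sodium CMC (stocks 1, 1.05, 1.49 mg/ml), 0.5–0.6 ml orally, doses molecularly equivalent to ibuprofen 20 mg/kg. Acetic acid given i.p. at 1 ml/100 g body weight. Writhings counted over 10 min. Protection % = 100 − (test/control writhings × 100). Mean ± S.E.M.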

[4] = Chemical stability assessed as hydrolysis in hydrochloric acid buffer at pH 1.2; assay type: physicochemical; how it was run: as §1
Rattus norvegicus [5] = assay: Gastrointestinal toxicity in Wistar rat assessed ulcer index at 100 mg/kg, po after 17 hrs; assay type: organism-based; design: dose 100 mg/kg, route oral; conditions: in vivo
How it was run: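 Adult Wistar rats (150–200 g), four groups of six, fasted 8 h before dosing. Vehicle control, ibuprofen 100 mg/kg, or conjugate at a dose molecularly equivalent to ibuprofen 100 mg/kg. Killed 17 h after dosing, with food and water ad libitum. Gastric mucosa examined with a 4× binocular magnifier. Lesions classed as large (>2 mm), small (1–2 mm) or punctiform (<1 mm) and scored. Index = treated mean score minus control mean score.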

Rattus norvegicus [6] = assay: Antiinflammatory activity in Wistar rat assessed as inhibition of carrageenan-induced paw edema at 21.15 mg/kg, po administered 30 mins before carrageenan challenge measured 24 hrs after post drug dose; assay type: functional; how it was run: as §2
Mus musculus [7] = assay: Analgesic activity in Swiss albino mouse assessed as protection against acetic acid-induced writhing at 29.98 mg/kg, po administered 3 hrs mins before acetic acid challenge relative to control; assay type: functional; how it was run: as §3
Rattus norvegicus [8] = assay: Antiinflammatory activity in Wistar rat assessed as inhibition of carrageenan-induced paw edema at 29.98 mg/kg, po administered 30 mins before carrageenan challenge measured 24 hrs after post drug dose; assay type: functional; how it was run: as §2
Rattus norvegicus [9] = assay: Antiinflammatory activity in Wistar rat assessed as inhibition of carrageenan-induced paw edema at 29.98 mg/kg, po administered 30 mins before carrageenan challenge measured 3 hrs after post drug dose; assay type: functional; how it was run: as §2
Rattus norvegicus [10] = assay: Antiinflammatory activity in Wistar rat assessed as inhibition of carrageenan-induced paw edema at 20 mg/kg, po administered 30 mins before carrageenan challenge measured 24 hrs after post drug dose; assay type: functional; how it was run: as §2
Mus musculus [11] = assay: Analgesic activity in Swiss albino mouse assessed as protection against acetic acid-induced writhing at 20 mg/kg, po administered 3 hrs mins before acetic acid challenge relative to control; assay type: functional; how it was run: as §3
Rattus norvegicus [12] = assay: Antiinflammatory activity in Wistar rat assessed as inhibition of carrageenan-induced paw edema at 20 mg/kg, po administered 30 mins before carrageenan challenge measured 3 hrs after post drug dose; assay type: functional; how it was run: as §2

half-life [1] | Stability [4] | SMILES | inhibition in vivo at 21.15 mg/kg (Rattus norvegicus [2]) | Activity (Mus musculus [3]) | UI (Rattus norvegicus [5]) | inhibition in vivo at 21.15 mg/kg (Rattus norvegicus [6]) | Activity (Mus musculus [7]) | inhibition in vivo at 29.98 mg/kg (Rattus norvegicus [8]) | inhibition in vivo at 29.98 mg/kg (Rattus norvegicus [9]) | inhibition in vivo at 20 mg/kg (Rattus norvegicus [10]) | Activity (Mus musculus [11]) | inhibition in vivo at 20 mg/kg (Rattus norvegicus [12])
1.16 h | Stable | CC(C)Cc1ccc(C(C)C(=O)NCCNC(=O)C(C)c2ccc(CC(C)C)cc2)cc1 (mixture of isomers) | 48% | 29.63% | 4.63 | 38% | – | – | – | – | – | –
1.38 h | Stable | CC(C)Cc1ccc(C(C)C(=O)N(CCN(Cc2ccccc2)C(=O)C(C)c2ccc(CC(C)C)cc2)Cc2ccccc2)cc1 (mixture of isomers) | – | – | – | – | 35.84% | 32.4% | 53.5% | – | – | –
– | – | CC(C)Cc1ccc(C(C)C(=O)O)cc1 (stereo not given) [IBUPROFEN] | – | – | 13.51 | – | – | – | – | 35.6% | 23.42% | 52.1%
